Here are results for five molecules from ChEMBL document CHEMBL1122522, “Conformationally restricted retinoids” (1984).

Experiment [1] deals with Cricetinae gen. sp. In words: Activity of compound the was expressed as ratio of active hamster tracheal organ cultures(TOC) to the total cultures at 10e-10 M concentration; 18/19. Type of experiment: functional, Cricetulus griseus, Trachea. The gist of the method:
(§1)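 Tracheal organ cultures came from vitamin A-deficient hamsters. Each culture was scored for reversal of keratinization and reported as active cultures out of total cultures at each retinoid concentration tested (10⁻⁸ to 10⁻¹² M). The protocol followed earlier published methods.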

For experiment [2], the system named is Cricetinae gen. sp. In words: Activity of compound the was expressed as ratio of active hamster tracheal organ cultures(TOC) to the total cultures at 10e-11 M concentration; 10/20. Type of experiment: functional, Cricetulus griseus, Trachea. The gist of the method:
as §1

The test system of experiment [3] is Cricetinae gen. sp. In words: Molarity required to effect reversal of keratinization in 50% of cultures. Format: functional, Cricetulus griseus.
For experiment [4], the system named is Cricetinae gen. sp. The experiment in a line: Activity of compound the was expressed as ratio of active hamster tracheal organ cultures(TOC) to the total cultures at 10e-12 M concentration; 3/19. Format: functional, Cricetulus griseus, Trachea. The gist of the method:
as §1

For experiment [5], the species on record is Mus musculus. In words: Tested for relative activity in a 20-week anti-papilloma experiment in female CD-1 mice at dose 1.7 nmol. Format: functional. A digest of the protocol:
(§2)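 Female Charles River CD-1 mice, 8 weeks old, in random groups of 25–30, were shaved 2 days before initiation with 200 nmol DMBA in acetone on the back. From 2 weeks on, 8.5 nmol TPA was applied twice weekly for 20 weeks. Retinoid in 0.2 mL acetone, or acetone alone for controls, was given 1 h before each TPA dose. Papillomas were counted weekly, and mean papillomas per mouse were compared with controls at 20 weeks.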

Experiment [6] is filed under the species Mus musculus. In words: Tested for relative activity in a 20-week anti-papilloma experiment in female CD-1 mice at dose 17 nmol. Type of experiment: functional. The gist of the method:
as §2

The species entered for experiment [7] is Mus musculus. In words: Percent decrease in average number of papillomas at dose 170 nmol *-p<0.001. Format: functional. The gist of the method:
as §2

The species entered for experiment [8] is Mus musculus. The experiment in a line: Percent decrease in average number of papillomas at dose 17 nmol *-p<0.001. Type of experiment: functional. The gist of the method: as §2
Experiment [9] in a line: Mortality range in days at dose 200 umol/kg day; 14-15. Format: functional, Mus musculus. A digest of the protocol:
(§3)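 Adult female Swiss mice (20–25 g) had chow and water ad libitum. The retinoid was homogenized as a suspension in aqueous 8% Cremophor EL plus 10% propylene glycol. It was given ip as 10 weekday injections over 14 days. Controls received vehicle alone. Survivors were weighed on days 1, 5, 10 and 15, and dates of death were recorded. Survival was scored at days 8 and 15.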

Experiment [10] is described as follows: Mortality range in days at dose 300 umol/kg day; 10-14. Format: functional, Mus musculus. The gist of the method:
as §3

Experiment [11] is described as follows: Mortality range in days at dose 600 umol/kg day; 7-13. Format: functional, Mus musculus. The gist of the method: as §3
The nature of experiment [12]: Percent survivors at dose 100 umol/kg day. Format: functional, Mus musculus. The gist of the method:
as §3

Experiment [13] is described as follows: Percent survivors at dose 200 umol/kg day. Format: functional, Mus musculus. A digest of the protocol: as §3
A short description of experiment [14]: Percent survivors at dose 300 umol/kg day. Format: functional, Mus musculus. The gist of the method: as §3
Experiment [15] is described as follows: Percent survivors at dose 33 umol/kg day. Format: functional, Mus musculus. A digest of the protocol:
as §3

Experiment [16] can be described thus: Percent survivors at dose 600 umol/kg day. Type of experiment: functional, Mus musculus. A digest of the protocol:
as §3

A short description of experiment [17]: Percent survivors at dose 67 umol/kg day. Type of experiment: functional, Mus musculus. A digest of the protocol: as §3
The species named for experiment [18] is Mus musculus. In words: Percent decrease in average number of papillomas at dose 1.7 nmol *-p<0.01. Format: functional. The gist of the method:
as §2

For experiment [19], the species on record is Mus musculus. The experiment in a line: Tested for percentage of mice with papillomas in a 20-week anti-papilloma experiment in female CD-1 mice at dose 170 nmol.
Experiment [20] deals with Cricetinae gen. sp. The experiment in a line: Activity of compound the was expressed as ratio of active hamster tracheal organ cultures(TOC) to the total cultures at 10e-10 M concentration; 1/7. Format: functional, Cricetulus griseus, Trachea. The gist of the method:
as §1

Experiment [21] deals with Cricetinae gen. sp. The experiment in a line: Activity of compound the was expressed as ratio of active hamster tracheal organ cultures(TOC) to the total cultures at 10e-8 M concentration; 4/7. Format: functional, Cricetulus griseus, Trachea. The gist of the method:
as §1

The test system of experiment [22] is Cricetinae gen. sp. In words: Activity of compound the was expressed as ratio of active hamster tracheal organ cultures(TOC) to the total cultures at 10e-9 M concentration; 2/6. Type of experiment: functional, Cricetulus griseus, Trachea. A digest of the protocol: as §1
Experiment [23] addresses T1, Ornithine decarboxylase (Mus musculus) (UniProt P00860).
T1 sequence (whole entry): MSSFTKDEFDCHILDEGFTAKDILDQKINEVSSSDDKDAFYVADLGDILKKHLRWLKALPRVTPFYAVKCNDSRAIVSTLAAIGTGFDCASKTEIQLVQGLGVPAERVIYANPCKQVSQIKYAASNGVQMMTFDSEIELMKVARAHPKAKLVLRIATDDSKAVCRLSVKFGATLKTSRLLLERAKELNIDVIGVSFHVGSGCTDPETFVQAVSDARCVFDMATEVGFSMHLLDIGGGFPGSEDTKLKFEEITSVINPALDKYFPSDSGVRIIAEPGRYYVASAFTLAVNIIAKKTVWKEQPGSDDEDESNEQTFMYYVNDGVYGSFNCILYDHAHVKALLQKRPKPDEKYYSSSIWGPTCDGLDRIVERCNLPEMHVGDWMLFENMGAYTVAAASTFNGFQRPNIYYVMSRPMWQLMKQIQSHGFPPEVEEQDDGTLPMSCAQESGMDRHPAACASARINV
The experiment in a line: Inhibition of the induction of ornithine decarboxylase in mouse epidermis by the tumor promoter 12-O-tetradecanoylphorbol-13-acetate (ODC) at dose 1.7 nmol * p<0.001* inhibition not significant.

The target of experiment [24] is T1, Ornithine decarboxylase (Mus musculus). In words: Inhibition of the induction of ornithine decarboxylase in mouse epidermis by the tumor promoter 12-O-tetradecanoylphorbol-13-acetate (ODC) at dose 17 nmol * inhibition not significant.
Experiment [25] concerns Cricetinae gen. sp. The experiment in a line: Activity of compound the was expressed as ratio of active hamster tracheal organ cultures(TOC) to the total cultures at 10e-10 M concentration; 7/7. Format: functional, Cricetulus griseus, Trachea. The conditions noted are these: in the assay text read “10e-8 M” for “1 nM”. A digest of the protocol:
as §1

The subject of experiment [26] is Cricetinae gen. sp. In words: Activity of compound the was expressed as ratio of active hamster tracheal organ cultures(TOC) to the total cultures at 10e-11 M concentration; 7/7. Format: functional, Cricetulus griseus, Trachea. The conditions noted are these: in the assay text read “10e-9 M” for “100 pM”. A digest of the protocol: as §1
Experiment [27] deals with Cricetinae gen. sp. The experiment in a line: Activity of compound the was expressed as ratio of active hamster tracheal organ cultures(TOC) to the total cultures at 10e-12 M concentration; 0/6. The settings on record: in the assay text read “1 nM” for “10 pM”. Type of experiment: functional, Cricetulus griseus, Trachea. A digest of the protocol:
as §1

Experiment [28] deals with T1, Ornithine decarboxylase (Mus musculus). The experiment in a line: Inhibition of the induction of ornithine decarboxylase in mouse epidermis by the tumor promoter 12-O-tetradecanoylphorbol-13-acetate (ODC) at dose 17 nmol * p<0.001.
The target is the same in experiment [29]. The experiment in a line: Inhibition of the induction of ornithine decarboxylase in mouse epidermis by the tumor promoter 12-O-tetradecanoylphorbol-13-acetate (ODC) at dose 1.7 nmol * p<0.001.
The target is the same in experiment [30]. The experiment in a line: Inhibition of the induction of ornithine decarboxylase in mouse epidermis by the tumor promoter 12-O-tetradecanoylphorbol-13-acetate (ODC) at dose 1.7 nmol.
In experiment [31] the test system is Cricetinae gen. sp. In words: Activity of compound the was expressed as ratio of active hamster tracheal organ cultures(TOC) to the total cultures at 10e-9 M concentration; 1/7. Type of experiment: functional, Cricetulus griseus, Trachea. A digest of the protocol: as §1
The subject of experiment [32] is Cricetinae gen. sp. In words: Activity of compound the was expressed as ratio of active hamster tracheal organ cultures(TOC) to the total cultures at 10e-8 M concentration; 2/7. Format: functional, Cricetulus griseus, Trachea. A digest of the protocol:
as §1

Experiment [33] addresses T1, Ornithine decarboxylase (Mus musculus). The experiment in a line: Inhibition of the induction of ornithine decarboxylase in mouse epidermis by the tumor promoter 12-O-tetradecanoylphorbol-13-acetate (ODC) at dose 17 nmol; Inhibition not significant.
Experiment [34] has the same target. The experiment in a line: Inhibition of the induction of ornithine decarboxylase in mouse epidermis by the tumor promoter 12-O-tetradecanoylphorbol-13-acetate (ODC) at dose 1.7 nmol; Inhibition not significant.

For `CC1=C(/C=C/C(C)=C/C=C/C(C)=C/C(=O)O)C(C)(C)CCC1` [TRETINOIN], the Activity turned out to be 18% in the experiment with Cricetinae gen. sp. [1]; 10% in the experiment with Cricetinae gen. sp. [2]; 3% in the experiment on Cricetinae gen. sp. [4]; 69% in the experiment filed under Mus musculus [5]; 47% in the experiment filed under Mus musculus [6]. In addition, the ED50 in the experiment on Cricetinae gen. sp. [3] was 1e-11. The results for the Decrease in the experiment filed under Mus musculus [7], in the experiment filed under Mus musculus [8] and in the experiment listed under Mus musculus [18] were 89.6%, 74.1% and 56.2%, respectively. Also, the results for the Mortality range in experiment [9], in experiment [10] and in experiment [11] were 15 days, 14 days and 13 days, respectively. For the same molecule, the “Survivors at day 8” value in experiment [12] was determined as 100%; in experiment [13], 100%; in [14], 100%; in experiment [15] it was 100%; in [16] it was 95%; in [17], 100%. Also, the “Survivors at day 15” value is on record as 100% in experiment [12]; 63% in experiment [13]; 0% in experiment [14]; 100% in experiment [15]; 0% in experiment [16]; 100% in [17]. The “mice with papillomas %” value in the experiment listed under Mus musculus [19] was determined as 40%.
Usually inhibition stands for the relative decrease from the control value, in per cent. A higher inhibition goes with a response far below the control. As to `CCOC(=O)c1ccc(C2CC2c2ccc3c(c2)C2CCC3C2)cc1` (stereo not given), the Activity with Cricetinae gen. sp. [20] was found to be 1%; in the experiment with Cricetinae gen. sp. [21], 4%; in the experiment on Cricetinae gen. sp. [22] it was 33%. In the experiment with Cricetinae gen. sp. [3], the ED50 is given as 5e-09. Moreover, the inhibition in experiment [23] worked out at 12%; in [24] it was 0%.
Regarding `CCOC(=O)c1ccc(/C=C(\C)[C@H]2CC2C2=C(C)CCCC2(C)C)cc1` (stereo not given in full), the Activity with Cricetinae gen. sp. [25] is 7%; in the experiment with Cricetinae gen. sp. [26] it was 7%; in the experiment with Cricetinae gen. sp. [27], 0%. For the same molecule, in the experiment with Cricetinae gen. sp. [3], the ED50 came out at 3e-10. In addition, the figures for the inhibition in experiment [28] and in [29] were 80% and 77%, respectively.
For the molecule `CC1=C(/C=C/C(C)=C/c2ccc(C(=O)O)cc2)C(C)(C)CCC1`, the ED50 with Cricetinae gen. sp. [3] was determined as 3e-10. In addition, the inhibition in experiment [30] came out at 77%.
With `CC1=C(c2ccc(/C=C/C(C)=C/C(=O)O)c(C)c2)C(C)(C)CCC1`, the Activity is 1% with Cricetinae gen. sp. [20], 1% in the experiment on Cricetinae gen. sp. [31] and 2% with Cricetinae gen. sp. [32]. In addition, in the experiment with Cricetinae gen. sp. [3], the ED50 is reported as >1e-08. The values for the inhibition in experiment [33] and in experiment [34] were 23% and 9%, respectively.
